In ChEMBL document CHEMBL2424622, “Development of amino-pyrimidine inhibitors of c-Jun N-terminal kinase (JNK): kinase profiling guided optimization of a 1,2,3-benzotriazole lead” (Bioorg Med Chem Lett, 2013) one finds inhibition data, which are given here for seven compounds.

A word on the inhibition: it is how much of the control response was suppressed.

The target of experiment [1] is Tyrosine-protein kinase Fyn (Homo sapiens) (UniProt P06241). The experiment in a line: Competitive binding affinity to FYN (unknown origin) at 10 uM in presence of ATP relative to control. A digest of the protocol:
(§1)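 In vitro ATP-site competition binding assay, part of profiling against a diverse panel of 128 kinases. Each compound was tested at a single concentration of 10 µM. Kinome selectivity was summarized as S15 selectivity scores.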

The target in experiment [2] is Tyrosine-protein kinase Fer (Homo sapiens) (UniProt P16591). The experiment in a line: Competitive binding affinity to FER (unknown origin) at 10 uM in presence of ATP relative to control. A digest of the protocol:
as §1

Experiment [3] addresses Ephrin type-A receptor 5 (Homo sapiens) (UniProt P54756). Put plainly: Competitive binding affinity to EPHA5 (unknown origin) at 10 uM in presence of ATP relative to control. The essentials: as §1
Experiment [4] addresses Calcium/calmodulin-dependent protein kinase type 1 (Homo sapiens, UniProt Q14012). The experiment in a line: Competitive binding affinity to CAMK1 (unknown origin) at 10 uM in presence of ATP relative to control.
Experiment [5] addresses Tyrosine-protein kinase Blk (Homo sapiens) (UniProt P51451). Put plainly: Competitive binding affinity to BLK (unknown origin) at 10 uM in presence of ATP relative to control.
For experiment [6], the target named is BMP-2-inducible protein kinase (Homo sapiens) (UniProt Q9NSY1). Put plainly: Competitive binding affinity to BIKE (unknown origin) at 10 uM in presence of ATP relative to control.
For experiment [7], the target named is T1, Aurora kinase A (Homo sapiens) (UniProt O14965).
T1 sequence (whole entry): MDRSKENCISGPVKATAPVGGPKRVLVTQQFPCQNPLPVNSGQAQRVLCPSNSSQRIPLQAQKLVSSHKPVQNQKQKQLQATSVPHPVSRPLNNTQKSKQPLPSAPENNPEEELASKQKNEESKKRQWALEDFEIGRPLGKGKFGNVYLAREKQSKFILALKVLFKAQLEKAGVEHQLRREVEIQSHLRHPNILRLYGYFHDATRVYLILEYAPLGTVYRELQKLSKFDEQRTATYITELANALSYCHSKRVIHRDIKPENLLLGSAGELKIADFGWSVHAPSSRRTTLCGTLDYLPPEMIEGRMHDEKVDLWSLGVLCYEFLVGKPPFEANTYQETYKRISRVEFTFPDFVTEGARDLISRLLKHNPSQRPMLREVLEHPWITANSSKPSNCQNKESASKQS
The experiment in a line: Competitive binding affinity to AURKA (unknown origin) at 10 uM in presence of ATP relative to control.

The target in experiment [8] is Vascular endothelial growth factor receptor 2 (Homo sapiens) (UniProt P35968). The experiment in a line: Competitive binding affinity to VEGFR2 (unknown origin) at 10 uM in presence of ATP relative to control. A digest of the protocol:
(§2)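 In vitro ATP-site competition binding assay across a diverse panel of 128 kinases, with compound tested at a single concentration. Kinase selectivity scores (S15) were calculated from the panel profiles.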

The target in experiment [9] is T2, Membrane-associated tyrosine- and threonine-specific cdc2-inhibitory kinase (Homo sapiens) (UniProt Q99640).
T2 sequence (whole entry): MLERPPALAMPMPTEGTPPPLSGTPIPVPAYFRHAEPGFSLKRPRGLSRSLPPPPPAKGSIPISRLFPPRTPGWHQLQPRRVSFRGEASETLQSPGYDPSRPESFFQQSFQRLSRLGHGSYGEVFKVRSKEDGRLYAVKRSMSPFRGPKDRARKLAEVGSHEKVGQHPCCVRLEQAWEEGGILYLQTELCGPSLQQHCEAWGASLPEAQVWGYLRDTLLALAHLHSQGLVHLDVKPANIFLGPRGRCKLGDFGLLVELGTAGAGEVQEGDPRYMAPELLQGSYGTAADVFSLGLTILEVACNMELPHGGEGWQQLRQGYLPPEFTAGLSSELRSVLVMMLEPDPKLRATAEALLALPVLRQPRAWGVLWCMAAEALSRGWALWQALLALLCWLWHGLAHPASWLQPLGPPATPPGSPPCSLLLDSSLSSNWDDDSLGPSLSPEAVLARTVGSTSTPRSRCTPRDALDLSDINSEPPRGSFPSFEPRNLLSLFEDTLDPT
The experiment in a line: Competitive binding affinity to PKMYT1 (unknown origin) at 10 uM in presence of ATP relative to control. The essentials: as §2

Experiment [10] has as its target cAMP-dependent protein kinase catalytic subunit alpha (Homo sapiens) (UniProt P17612). Put plainly: Competitive binding affinity to PKAC-alpha (unknown origin) at 10 uM in presence of ATP relative to control. The essentials: as §2
Experiment [11] deals with Serine/threonine-protein kinase pim-2 (Homo sapiens) (UniProt Q9P1W9). The experiment in a line: Competitive binding affinity to PIM2 (unknown origin) at 10 uM in presence of ATP relative to control. A digest of the protocol:
(§3)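 In vitro ATP-site competition binding assay across a diverse panel of 128 kinases, with each compound tested at a single concentration. Kinase binding is expressed relative to control.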

Experiment [12] addresses Platelet-derived growth factor receptor beta (Homo sapiens, UniProt P09619). The experiment in a line: Competitive binding affinity to PDGFRB (unknown origin) at 10 uM in presence of ATP relative to control. A digest of the protocol: as §3
For experiment [13], the target named is Platelet-derived growth factor receptor alpha (Homo sapiens) (UniProt P16234). Put plainly: Competitive binding affinity to PDGFRA (unknown origin) at 10 uM in presence of ATP relative to control. A digest of the protocol:
as §2

Experiment [14] has as its target Leukocyte tyrosine kinase receptor (Homo sapiens) (UniProt P29376). Put plainly: Competitive binding affinity to LTK (unknown origin) at 10 uM in presence of ATP relative to control. The essentials:
as §1

In experiment [15] the target is Tyrosine-protein kinase Lck (Homo sapiens) (UniProt P06239). Put plainly: Competitive binding affinity to LCK (unknown origin) at 10 uM in presence of ATP relative to control. A digest of the protocol: as §1
Experiment [16] addresses Tyrosine-protein kinase JAK2 (Homo sapiens) (UniProt O60674). The experiment in a line: Competitive binding affinity to JAK2 kinase domain 2 (unknown origin) at 10 uM in presence of ATP relative to control. The essentials:
as §1

Sequence of Platelet-derived growth factor receptor alpha (Homo sapiens) (P16234 whole entry): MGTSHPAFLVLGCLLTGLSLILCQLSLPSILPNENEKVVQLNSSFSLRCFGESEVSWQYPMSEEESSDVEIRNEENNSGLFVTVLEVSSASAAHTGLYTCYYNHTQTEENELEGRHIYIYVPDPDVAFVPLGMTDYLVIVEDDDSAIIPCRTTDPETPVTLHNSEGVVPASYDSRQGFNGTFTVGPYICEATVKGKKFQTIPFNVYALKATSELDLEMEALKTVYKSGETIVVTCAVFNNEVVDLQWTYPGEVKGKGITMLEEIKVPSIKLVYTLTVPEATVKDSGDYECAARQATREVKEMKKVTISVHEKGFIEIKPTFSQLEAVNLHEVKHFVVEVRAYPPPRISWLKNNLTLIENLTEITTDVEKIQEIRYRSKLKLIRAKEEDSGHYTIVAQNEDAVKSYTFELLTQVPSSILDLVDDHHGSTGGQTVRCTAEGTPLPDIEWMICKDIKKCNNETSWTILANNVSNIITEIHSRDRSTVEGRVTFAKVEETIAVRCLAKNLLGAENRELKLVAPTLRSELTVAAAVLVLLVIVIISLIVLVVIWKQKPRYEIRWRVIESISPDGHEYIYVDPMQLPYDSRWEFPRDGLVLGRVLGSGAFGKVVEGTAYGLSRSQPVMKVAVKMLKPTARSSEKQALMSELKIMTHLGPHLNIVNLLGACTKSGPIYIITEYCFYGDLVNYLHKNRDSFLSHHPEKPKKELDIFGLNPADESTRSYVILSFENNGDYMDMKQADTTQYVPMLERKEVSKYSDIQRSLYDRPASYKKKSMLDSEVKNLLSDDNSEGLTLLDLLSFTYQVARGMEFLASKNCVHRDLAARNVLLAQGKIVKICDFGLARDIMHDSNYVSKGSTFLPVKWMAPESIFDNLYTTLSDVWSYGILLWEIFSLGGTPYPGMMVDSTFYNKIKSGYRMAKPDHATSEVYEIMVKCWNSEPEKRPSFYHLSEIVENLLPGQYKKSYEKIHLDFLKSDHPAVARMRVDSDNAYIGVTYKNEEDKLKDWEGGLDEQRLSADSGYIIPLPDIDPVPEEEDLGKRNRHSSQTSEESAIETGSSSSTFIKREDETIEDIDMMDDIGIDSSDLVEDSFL
Sequence of Calcium/calmodulin-dependent protein kinase type 1 (Q14012 whole entry, looked up): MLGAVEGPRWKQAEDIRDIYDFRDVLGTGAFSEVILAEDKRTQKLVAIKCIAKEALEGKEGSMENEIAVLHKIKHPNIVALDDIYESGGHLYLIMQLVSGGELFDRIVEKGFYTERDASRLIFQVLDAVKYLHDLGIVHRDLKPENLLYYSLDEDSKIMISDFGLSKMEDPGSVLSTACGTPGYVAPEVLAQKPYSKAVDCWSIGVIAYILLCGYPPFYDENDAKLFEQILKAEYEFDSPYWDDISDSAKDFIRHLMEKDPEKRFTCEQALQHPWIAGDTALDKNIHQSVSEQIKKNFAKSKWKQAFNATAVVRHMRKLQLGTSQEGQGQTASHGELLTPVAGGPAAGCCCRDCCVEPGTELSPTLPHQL
Sequence of BMP-2-inducible protein kinase (Homo sapiens) (Q9NSY1 whole entry, looked up): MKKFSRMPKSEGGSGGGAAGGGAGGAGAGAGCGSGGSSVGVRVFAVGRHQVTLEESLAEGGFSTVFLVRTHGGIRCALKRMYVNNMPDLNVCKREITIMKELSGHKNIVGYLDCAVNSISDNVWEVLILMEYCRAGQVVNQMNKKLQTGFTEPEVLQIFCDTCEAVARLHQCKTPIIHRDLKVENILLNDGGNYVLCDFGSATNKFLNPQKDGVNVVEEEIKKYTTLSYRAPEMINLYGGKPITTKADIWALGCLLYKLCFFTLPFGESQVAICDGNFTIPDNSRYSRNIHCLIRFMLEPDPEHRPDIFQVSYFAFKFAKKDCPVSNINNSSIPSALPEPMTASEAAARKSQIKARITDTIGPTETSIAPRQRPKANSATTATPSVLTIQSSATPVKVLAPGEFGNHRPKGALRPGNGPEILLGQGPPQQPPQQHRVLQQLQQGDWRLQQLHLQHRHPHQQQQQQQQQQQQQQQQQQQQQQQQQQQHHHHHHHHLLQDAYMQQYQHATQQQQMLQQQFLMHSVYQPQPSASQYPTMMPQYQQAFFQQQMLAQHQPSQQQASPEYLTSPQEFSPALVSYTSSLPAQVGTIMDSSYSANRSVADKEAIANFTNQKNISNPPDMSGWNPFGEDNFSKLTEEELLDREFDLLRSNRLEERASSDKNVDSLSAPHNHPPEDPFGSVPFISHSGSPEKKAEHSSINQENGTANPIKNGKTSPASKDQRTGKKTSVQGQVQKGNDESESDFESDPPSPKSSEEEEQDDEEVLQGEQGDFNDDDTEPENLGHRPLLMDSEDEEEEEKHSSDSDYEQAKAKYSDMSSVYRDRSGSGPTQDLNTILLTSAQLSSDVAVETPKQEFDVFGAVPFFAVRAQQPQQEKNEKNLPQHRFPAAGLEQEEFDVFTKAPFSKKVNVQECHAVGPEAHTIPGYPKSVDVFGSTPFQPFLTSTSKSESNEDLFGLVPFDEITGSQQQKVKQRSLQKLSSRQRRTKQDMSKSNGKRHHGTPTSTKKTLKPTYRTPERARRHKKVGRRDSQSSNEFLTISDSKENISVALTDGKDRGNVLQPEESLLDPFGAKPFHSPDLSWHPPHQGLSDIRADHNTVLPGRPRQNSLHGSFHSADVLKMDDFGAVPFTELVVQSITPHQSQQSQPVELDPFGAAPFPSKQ
Sequence of Tyrosine-protein kinase Fyn (Homo sapiens) (P06241 2-537 limits assumed): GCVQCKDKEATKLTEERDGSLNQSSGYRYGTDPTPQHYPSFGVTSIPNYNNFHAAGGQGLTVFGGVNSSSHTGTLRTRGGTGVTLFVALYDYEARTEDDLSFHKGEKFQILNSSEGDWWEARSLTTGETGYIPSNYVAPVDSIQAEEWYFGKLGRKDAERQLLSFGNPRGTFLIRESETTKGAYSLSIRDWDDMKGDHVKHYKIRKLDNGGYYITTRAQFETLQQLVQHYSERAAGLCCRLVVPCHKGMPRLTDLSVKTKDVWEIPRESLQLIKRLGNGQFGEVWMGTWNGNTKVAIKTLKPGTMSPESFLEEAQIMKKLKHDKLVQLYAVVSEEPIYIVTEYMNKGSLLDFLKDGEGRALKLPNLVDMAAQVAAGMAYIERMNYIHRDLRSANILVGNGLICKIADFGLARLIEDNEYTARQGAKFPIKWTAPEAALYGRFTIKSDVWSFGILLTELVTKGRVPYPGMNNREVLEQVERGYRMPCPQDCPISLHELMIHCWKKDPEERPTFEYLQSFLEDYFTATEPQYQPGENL
Sequence of Tyrosine-protein kinase JAK2 (Homo sapiens) (O60674 whole entry, the tested form may be a part): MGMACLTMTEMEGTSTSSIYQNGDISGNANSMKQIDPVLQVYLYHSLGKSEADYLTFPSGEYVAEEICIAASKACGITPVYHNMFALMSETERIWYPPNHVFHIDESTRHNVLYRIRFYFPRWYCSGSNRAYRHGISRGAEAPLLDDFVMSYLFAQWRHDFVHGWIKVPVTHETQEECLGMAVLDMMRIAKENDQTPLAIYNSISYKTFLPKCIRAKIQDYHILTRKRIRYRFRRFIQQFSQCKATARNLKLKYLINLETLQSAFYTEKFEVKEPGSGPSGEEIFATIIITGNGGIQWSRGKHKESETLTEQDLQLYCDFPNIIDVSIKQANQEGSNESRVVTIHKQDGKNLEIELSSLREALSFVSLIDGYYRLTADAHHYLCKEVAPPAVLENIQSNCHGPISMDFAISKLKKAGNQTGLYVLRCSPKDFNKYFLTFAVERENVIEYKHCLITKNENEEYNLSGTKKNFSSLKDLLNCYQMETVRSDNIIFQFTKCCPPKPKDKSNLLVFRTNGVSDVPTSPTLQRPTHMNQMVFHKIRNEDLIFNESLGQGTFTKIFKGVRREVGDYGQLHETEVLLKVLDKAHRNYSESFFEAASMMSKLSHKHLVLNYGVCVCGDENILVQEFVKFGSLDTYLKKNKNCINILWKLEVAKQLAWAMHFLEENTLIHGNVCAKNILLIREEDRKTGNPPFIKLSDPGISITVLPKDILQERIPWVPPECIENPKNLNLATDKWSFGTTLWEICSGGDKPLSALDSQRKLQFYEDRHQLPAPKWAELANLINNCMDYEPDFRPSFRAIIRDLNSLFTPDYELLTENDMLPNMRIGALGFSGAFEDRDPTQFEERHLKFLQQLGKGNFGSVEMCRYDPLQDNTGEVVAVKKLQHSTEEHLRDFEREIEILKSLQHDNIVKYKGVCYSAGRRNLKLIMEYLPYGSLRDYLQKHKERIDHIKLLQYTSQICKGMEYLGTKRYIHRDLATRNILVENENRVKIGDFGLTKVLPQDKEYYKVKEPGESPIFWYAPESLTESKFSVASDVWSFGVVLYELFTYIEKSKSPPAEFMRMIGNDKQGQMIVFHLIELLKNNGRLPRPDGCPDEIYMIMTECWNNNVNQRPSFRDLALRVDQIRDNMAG
Sequence of Tyrosine-protein kinase Blk (Homo sapiens) (P51451 2-505 limits assumed): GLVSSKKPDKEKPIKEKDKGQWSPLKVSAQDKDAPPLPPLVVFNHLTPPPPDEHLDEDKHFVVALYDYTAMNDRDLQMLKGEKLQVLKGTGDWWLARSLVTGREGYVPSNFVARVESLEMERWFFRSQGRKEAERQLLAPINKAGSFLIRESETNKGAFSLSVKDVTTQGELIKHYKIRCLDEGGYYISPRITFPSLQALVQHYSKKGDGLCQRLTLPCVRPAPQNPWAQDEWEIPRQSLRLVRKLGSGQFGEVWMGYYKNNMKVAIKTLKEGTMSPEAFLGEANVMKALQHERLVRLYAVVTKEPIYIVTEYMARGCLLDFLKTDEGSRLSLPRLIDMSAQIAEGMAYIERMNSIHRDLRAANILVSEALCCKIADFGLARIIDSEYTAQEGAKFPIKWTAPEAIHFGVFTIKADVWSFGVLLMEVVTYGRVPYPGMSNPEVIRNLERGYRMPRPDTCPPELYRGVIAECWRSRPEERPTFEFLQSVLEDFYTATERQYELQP

As to `O[C@H]1CC[C@H](Nc2nccc(-c3n[nH]c4ccccc34)n2)CC1`, the inhibition in [1] was 77%; in experiment [2], 97%; in experiment [3], below 50%; in experiment [4], 98%; in experiment [5], 92%; in experiment [6] it was 99%. The inhibition in experiment [7] is 92%; in experiment [8], 91%; in [9], 89%; in experiment [10], below 50%; in experiment [11], 100%; in experiment [12], 98%. The inhibition was found to be 98% in experiment [13], 100% in experiment [14], 87% in [15] and 96% in experiment [16].
With `O[C@H]1CC[C@H](Nc2nccc(-n3ccc4ccccc43)n2)CC1`, the inhibition was below 50% in experiment [1]; below 50% in experiment [2]; below 50% in experiment [3]; 73% in [4]; below 50% in [5]; below 50% in [6]. Further, the inhibition in experiment [7] is below 50%; in experiment [8], below 50%; in [9], below 50%; in experiment [10], below 50%; in experiment [11], 86%; in experiment [12] it was 67%. For the same compound, the inhibition in experiment [13], in [14], in experiment [15] and in experiment [16] was below 50% throughout.
With `O[C@H]1CC[C@H](Nc2nccc(-n3ncc4ccccc43)n2)CC1`, the inhibition in experiment [1] is below 50%; in experiment [2] it was below 50%; in experiment [3], below 50%; in experiment [4], 76%; in experiment [5], below 50%; in experiment [6], 81%. Moreover, the inhibition was below 50% in experiment [7]; below 50% in experiment [8]; below 50% in experiment [9]; below 50% in experiment [10]; 99% in [11]; 90% in [12]. Besides, the inhibition was 72% in [13], below 50% in [14], below 50% in experiment [15] and below 50% in [16].
Turning to `O[C@H]1CC[C@H](Nc2nccc(-n3nnc4ccccc43)n2)CC1`, the inhibition in experiment [1] was below 50%; in experiment [2], below 50%; in [3], below 50%; in [4], below 50%; in [5], 88%; in [6], 86%. The inhibition in [7] was below 50%; in experiment [8], below 50%; in experiment [9], below 50%; in experiment [10], below 50%; in [11], 98%; in [12], 91%. Besides, the inhibition in experiment [13] is below 50%; in [14], below 50%; in [15], 65%; in [16], 72%.
Consider `O=C([C@H]1CC[C@H](Nc2nccc(-n3nnc4ccccc43)n2)CC1)N1CCOCC1`, for which the inhibition in [1] is 81%; in [2], below 50%; in experiment [3] it was below 50%; in experiment [4], below 50%; in experiment [5], 93%; in experiment [6], 87%. Besides, the inhibition in [7] is 80%; in experiment [8], below 50%; in experiment [9], below 50%; in experiment [10], below 50%; in experiment [11], 78%; in experiment [12] it was 70%. Moreover, the inhibition was below 50% in experiment [13], below 50% in [14], 70% in [15] and below 50% in [16].
In the case of `CS(=O)(=O)CCCOc1cccc2c1ccn2-c1ccnc(N[C@H]2CC[C@H](C(=O)N3CCC(O)CC3)CC2)n1`, the inhibition in experiment [4] and in experiment [12] was above 85% each time.
`N[C@H]1CC[C@H](Nc2nccc(-n3nnc4ccccc43)n2)CC1`: the inhibition was 80% in experiment [1]; below 50% in [2]; below 50% in experiment [3]; 89% in [4]; 99% in experiment [5]; 99% in experiment [6]. For the same compound, the inhibition is below 50% in experiment [7]; below 50% in [8]; below 50% in experiment [9]; below 50% in [10]; 99% in experiment [11]; 95% in [12]. The inhibition is below 50% in experiment [13], below 50% in experiment [14], 81% in experiment [15] and below 50% in experiment [16].
